Experimental data: ChEMBL document CHEMBL1132278, “Discovery of novel antitumor sulfonamides targeting G1 phase of the cell cycle” (J Med Chem, 1999)
Values after ≈ are worked out from the molar mass of the structure shown.

Experiments:
Assay type in all cases: functional, cell-based
[1] = system: MC-38; assay: In vitro antiproliferative activity against colon 38 murine adenocarcinoma; settings: Mus musculus
In short: (§1)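 RPMI1640 with 10% FBS; seeded at 2.5×10³ cells/well for KB and colon 38, 1.25×10³ cells/well for P388; preincubated 24 h at 37 °C, 5% CO2. DMSO stocks were diluted 3-fold serially in medium, with 200 μg/mL the top dilution. Exposure was continuous for 3 days, then MTT for 1–2 h. Formazan was read in DMSO at 540/660 nm, and IC50 was taken by least squares.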

[2] = system: KB; assay: Antiproliferative activity against KB human nasopharynx carcinoma in vitro; in short: as §1
[3] = system: P388; assay: Antiproliferative activity against P388 murine leukemia in vitro; settings: Mus musculus; in short: as §1

IC50 [2] [µg/mL]	IC50 [3] [µg/mL]	Compound	IC50 [1] [µg/mL]
6 (≈ 19.6 µM)	6 (≈ 19.6 µM)	O=S(=O)(Nc1cccc2cc[nH]c12)c1ccc(Cl)cc1	7 (≈ 22.8 µM)
21 (≈ 60 µM)	0.87 (≈ 2.49 µM)	NC(=O)c1ccc(S(=O)(=O)Nc2cccc3c(Cl)c[nH]c23)cc1	0.19 (≈ 0.543 µM)
15 (≈ 38.4 µM)	3.5 (≈ 8.96 µM)	CS(=O)(=O)Nc1ccc(S(=O)(=O)Nc2cccc3c(C#N)c[nH]c23)cc1	1.2 (≈ 3.07 µM)
13 (≈ 32.5 µM)	0.15 (≈ 0.375 µM)	NS(=O)(=O)Cc1ccc(S(=O)(=O)Nc2cccc3c(Cl)c[nH]c23)cc1	0.12 (≈ 0.3 µM)
33 (≈ 102 µM)	0.53 (≈ 1.64 µM)	N#Cc1ccc(S(=O)(=O)Nc2cccc3c(C#N)c[nH]c23)cc1	0.12 (≈ 0.372 µM)
4.4 (≈ 11.4 µM)	0.45 (≈ 1.17 µM)	NS(=O)(=O)c1ccc(S(=O)(=O)Nc2cccc3c(Cl)c[nH]c23)cc1 [INDISULAM]	0.1 (≈ 0.259 µM)
11 (≈ 33.2 µM)	1.4 (≈ 4.22 µM)	N#Cc1ccc(S(=O)(=O)Nc2cccc3c(Cl)c[nH]c23)cc1	0.13 (≈ 0.392 µM)
8.2 (≈ 25.4 µM)	0.2 (≈ 0.62 µM)	N#Cc1cccc(S(=O)(=O)Nc2cccc3c(C#N)c[nH]c23)c1	0.09 (≈ 0.279 µM)
0.55 (≈ 1.63 µM)	0.76 (≈ 2.26 µM)	COc1ccc(S(=O)(=O)Nc2cccc3c(Cl)c[nH]c23)cc1	0.2 (≈ 0.594 µM)
12 (≈ 30 µM)	1.6 (≈ 4 µM)	CS(=O)(=O)Nc1ccc(S(=O)(=O)Nc2cccc3c(Cl)c[nH]c23)cc1	0.26 (≈ 0.65 µM)
15 (≈ 37.5 µM)	0.9 (≈ 2.25 µM)	CNS(=O)(=O)c1ccc(S(=O)(=O)Nc2cccc3c(Cl)c[nH]c23)cc1	0.24 (≈ 0.6 µM)
10 (≈ 31.1 µM)	0.81 (≈ 2.52 µM)	Nc1ccc(S(=O)(=O)Nc2cccc3c(Cl)c[nH]c23)cc1	0.23 (≈ 0.715 µM)
36 (≈ 125 µM)	14 (≈ 48.7 µM)	Nc1ccc(S(=O)(=O)Nc2cccc3cc[nH]c23)cc1	6.1 (≈ 21.2 µM)
0.67 (≈ 2.22 µM)	1.1 (≈ 3.64 µM)	COc1ccc(S(=O)(=O)Nc2cccc3cc[nH]c23)cc1	1.5 (≈ 4.96 µM)
> 100	> 100	O=C(O)c1ccc(S(=O)(=O)Nc2cccc3c(Cl)c[nH]c23)cc1	> 100
2.2 (≈ 7.68 µM)	4.3 (≈ 15 µM)	Cc1ccc(S(=O)(=O)Nc2cccc3cc[nH]c23)cc1	2.4 (≈ 8.38 µM)
> 100	> 100	N#Cc1c[nH]c2c(NS(=O)(=O)c3ccc(C(=O)O)cc3)cccc12	> 100
61 (≈ 189 µM)	14 (≈ 43.4 µM)	N#Cc1ccccc1S(=O)(=O)Nc1cccc2c(C#N)c[nH]c12	2.8 (≈ 8.69 µM)
8.5 (≈ 28.6 µM)	4.2 (≈ 14.1 µM)	N#Cc1ccc(S(=O)(=O)Nc2cccc3cc[nH]c23)cc1	1.8 (≈ 6.05 µM)
26 (≈ 65 µM)	4.8 (≈ 12 µM)	CS(=O)(=O)Nc1cccc(S(=O)(=O)Nc2cccc3c(Cl)c[nH]c23)c1	1.5 (≈ 3.75 µM)
18 (≈ 45 µM)	18 (≈ 45 µM)	CS(=O)(=O)Nc1ccccc1S(=O)(=O)Nc1cccc2c(Cl)c[nH]c12	45 (≈ 113 µM)
1.4 (≈ 4.28 µM)	0.17 (≈ 0.519 µM)	COc1ccc(S(=O)(=O)Nc2cccc3c(C#N)c[nH]c23)cc1	0.17 (≈ 0.519 µM)
4.4 (≈ 14.1 µM)	0.72 (≈ 2.31 µM)	N#Cc1c[nH]c2c(NS(=O)(=O)c3ccc(N)cc3)cccc12	0.28 (≈ 0.896 µM)
	0.32 (≈ 0.862 µM)	COc1ccc(S(=O)(=O)Nc2cccnc2Nc2ccc(O)cc2)cc1 [ABT-751]	
15 (≈ 44.1 µM)	2.5 (≈ 7.35 µM)	N#Cc1c[nH]c2c(NS(=O)(=O)c3ccc(C(N)=O)cc3)cccc12	0.68 (≈ 2 µM)
